Calls of active or inactive are those of the source. The calls are words filed in the database; no cut-off is given here.
Legend:
[1] = target: T1, Peroxisome proliferator-activated receptor delta (Homo sapiens, UniProt Q03181); experiment: Agonist activity at human PPARdelta-LBD expressed in CV1 cells co-transfected with Gal4 after 40 hrs by luciferase based transactivation assay; type: functional, cell-based, CV-1
T1 sequence (Q03181 whole entry): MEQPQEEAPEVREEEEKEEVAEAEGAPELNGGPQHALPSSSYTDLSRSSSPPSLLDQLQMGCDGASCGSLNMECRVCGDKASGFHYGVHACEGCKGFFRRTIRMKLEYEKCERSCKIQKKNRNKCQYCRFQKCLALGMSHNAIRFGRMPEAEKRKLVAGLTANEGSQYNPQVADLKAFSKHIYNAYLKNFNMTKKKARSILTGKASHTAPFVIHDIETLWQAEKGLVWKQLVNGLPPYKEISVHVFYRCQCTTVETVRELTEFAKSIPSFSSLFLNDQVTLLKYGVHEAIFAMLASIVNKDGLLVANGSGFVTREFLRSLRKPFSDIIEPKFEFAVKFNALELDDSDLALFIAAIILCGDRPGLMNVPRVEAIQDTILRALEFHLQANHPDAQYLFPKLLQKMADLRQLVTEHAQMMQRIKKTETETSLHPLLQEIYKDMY

[2] = target: T2, Peroxisome proliferator-activated receptor gamma (Homo sapiens, UniProt P37231); type: functional, cell-based, CV-1
T2 sequence (P37231 whole entry): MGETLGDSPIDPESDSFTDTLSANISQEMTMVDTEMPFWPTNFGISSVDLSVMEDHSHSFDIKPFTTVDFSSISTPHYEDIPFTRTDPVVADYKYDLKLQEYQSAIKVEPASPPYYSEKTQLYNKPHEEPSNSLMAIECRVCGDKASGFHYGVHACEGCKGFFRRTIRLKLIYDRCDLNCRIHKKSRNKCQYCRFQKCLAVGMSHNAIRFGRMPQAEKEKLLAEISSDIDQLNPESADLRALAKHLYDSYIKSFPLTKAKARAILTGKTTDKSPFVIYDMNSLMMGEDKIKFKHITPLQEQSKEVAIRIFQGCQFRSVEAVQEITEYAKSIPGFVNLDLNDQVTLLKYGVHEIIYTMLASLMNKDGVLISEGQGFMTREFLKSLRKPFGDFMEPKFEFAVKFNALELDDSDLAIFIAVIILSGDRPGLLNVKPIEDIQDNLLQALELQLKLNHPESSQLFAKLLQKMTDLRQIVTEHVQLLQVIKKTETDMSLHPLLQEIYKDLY

[3] = target: T3, Peroxisome proliferator-activated receptor alpha (Homo sapiens, UniProt Q07869); experiment: Agonist activity at human PPARalpha-LBD expressed in CV1 cells co-transfected with Gal4 after 40 hrs by luciferase based transactivation assay; type: functional, cell-based, CV-1
T3 sequence (Q07869 whole entry): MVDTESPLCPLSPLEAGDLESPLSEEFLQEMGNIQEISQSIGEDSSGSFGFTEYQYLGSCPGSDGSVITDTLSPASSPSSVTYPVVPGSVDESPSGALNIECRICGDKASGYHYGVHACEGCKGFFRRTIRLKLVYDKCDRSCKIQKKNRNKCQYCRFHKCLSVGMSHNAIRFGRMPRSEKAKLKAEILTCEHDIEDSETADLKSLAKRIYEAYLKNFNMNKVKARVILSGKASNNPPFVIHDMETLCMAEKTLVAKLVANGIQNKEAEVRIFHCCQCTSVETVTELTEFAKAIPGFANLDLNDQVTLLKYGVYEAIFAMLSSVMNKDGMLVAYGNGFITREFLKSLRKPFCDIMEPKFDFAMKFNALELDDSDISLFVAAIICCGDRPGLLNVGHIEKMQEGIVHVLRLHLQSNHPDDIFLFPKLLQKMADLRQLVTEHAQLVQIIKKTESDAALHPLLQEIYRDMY

[4] = organism: Rattus norvegicus; experiment: Induction of oligodendrocyte precursor cell differentiation isolated from Wistar rat fetal brain cortex at 0.03 uM after 3 days by anti O1-antibody immunostaining method; type: functional
[5] = organism: Rattus norvegicus; experiment: Induction of oligodendrocyte precursor cell differentiation isolated from Wistar rat fetal brain cortex at 0.01 uM after 3 days by anti O1-antibody immunostaining method; type: functional
Outline: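 Primary mixed cultures from fetal Wistar rat cortex, with OPCs enriched on a Percoll gradient. Cells seeded at 1 × 10⁴/cover glass and cultured 4 days at 37 °C, 5% CO₂, then exposed to compound in DMSO (0.01% final) for 3 days; vehicle control 0.01% DMSO. Anti-O1 immunostaining, random images; stained area measured and given relative to control mean (100%).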

[6] = organism: Rattus norvegicus; experiment: Induction of oligodendrocyte precursor cell differentiation isolated from Wistar rat fetal brain cortex at 0.1 uM after 3 days by anti O1-antibody immunostaining method; type: functional

Compound | EC50 [1] [µM] | EC50 [2] [µM] | EC50 [3] [µM] | Activity [4] | Activity [5] | Activity [6]
Cc1oc(-c2ccccc2)nc1CCc1noc2cc(OC(C)(C)C(=O)O)ccc12 | 14.9 | 20.8 | 12.9 |  |  | 
Cc1cc2c(CCc3sc(-c4ccc(C(F)(F)F)cc4)nc3C(C)C)noc2cc1OC(C)(C)C(=O)O | 0.011 | 0.91 | 0.2 | Active | Active | Active
CCCCc1ccc(-c2nc(CCc3noc4cc(OC(C)(C)C(=O)O)ccc34)c(C(C)C)o2)cc1 | 0.7 | 2.6 | 3.3 |  |  | 
COc1ccc(CC2SC(=O)NC2=O)cc1C(=O)NCc1ccc(C(F)(F)F)cc1 (centres undefined) | > 10 |  |  |  |  | inactive
CC(C)c1oc(-c2ccc(C(C)(C)C)cc2)nc1CCc1noc2cc(OC(C)(C)C(=O)O)ccc12 | 1.2 | 1 | 2.9 |  |  | 
CCCc1oc(-c2ccccc2)nc1CCc1noc2cc(OC(C)(C)C(=O)O)ccc12 | 9.8 | 19.1 | 13.2 |  |  | 
CCCCCCc1oc(-c2ccccc2Cl)nc1CCc1noc2cc(OC(C)(C)C(=O)O)ccc12 | 2 | 5.9 | 2.3 |  |  | 
Cc1cc2c(CCc3nc(-c4ccc(Cl)cc4Cl)oc3C(C)C)noc2cc1OCC(=O)O |  |  |  |  |  | Active
CC(C)c1oc(-c2ccccc2O)nc1CCc1noc2cc(OC(C)(C)C(=O)O)ccc12 | 0.9 | 14.6 | 10.4 |  |  | 
CCc1oc(-c2ccccc2)nc1CCc1noc2cc(OC(C)(C)C(=O)O)ccc12 | 6.7 | 25.1 | 14.7 |  |  | 
CC(C)c1oc(-c2ccccc2Cl)nc1CCc1noc2cc(OC(C)(C)C(=O)O)ccc12 | 1.3 | 31.1 | 34.1 |  |  | 
CC(C)c1oc(-c2c(Cl)cccc2Cl)nc1CCc1noc2cc(OC(C)(C)C(=O)O)ccc12 | > 10 | > 10 | > 10 |  |  | 
Cc1cc(SCc2sc(-c3ccc(C(F)(F)F)cc3)nc2C)ccc1OCC(=O)O |  |  |  | Active | Active | Active

Further lines, with some results ahead:

EC50 [1] [µM] | EC50 [2] [µM] | EC50 [3] [µM] | Compound | Activity [4] | Activity [5] | Activity [6]
5.4 | 26.4 | 13.9 | CCCc1oc(-c2ccccc2Cl)nc1CCc1noc2cc(OC(C)(C)C(=O)O)ccc12 |  |  | 
> 10 | > 10 | > 10 | CC(C)c1oc(-c2ccccc2C(F)(F)F)nc1CCc1noc2cc(OC(C)(C)C(=O)O)ccc12 |  |  | 
0.021 | 5.1 | 0.83 | CC(C)c1nc(-c2ccc(C(F)(F)F)cc2)sc1CCc1noc2cc(OC(C)(C)C(=O)O)ccc12 |  |  | 
0.1 | 26.3 | 8.6 | CC(C)c1oc(-c2ccc(Cl)cc2Cl)nc1CCc1noc2cc(OC(C)(C)C(=O)O)ccc12 |  |  | 
> 10 | > 10 | > 10 | CC(C)(Oc1ccc2c(CCc3nc(-c4ccccc4Cl)oc3C(C)(C)C)noc2c1)C(=O)O |  |  | 

Reference: ChEMBL document CHEMBL1777685, “Biological evaluation of novel benzisoxazole derivatives as PPARδ agonists” (Bioorg Med Chem, 2011)
